Laboratory results from publication PMC12533025 (Scientific Reports, 2025).

Columns and labels:
male Wistar mice = test: Warm-water tail-flick test; assay type: in vivo; conditions: for acute antinociceptive agonist effect, tail flick assay: up to 30 mg/kg dose; for percentage of maximum possible effect (% MPE), tail flick assay: compared with the KOP agonist Nalbuphine
KOP [1] = target: T1, KOP (Mus musculus, UniProt P33534); test: Radioligand competitive binding assay, KOP; conditions: KOP versus MOP binding
prolactin = test: Prolactin ELISA assay; assay type: in vivo, mice; conditions: rat prolactin ELISA test; relative to normal level
In short: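 After dosing, blood is drawn by retro-orbital sinus bleed from isoflurane-anaesthetised mice and spun at 1000 g, 4 °C, 10 min. Plasma is diluted 1:20 and prolactin is measured by […] prolactin sandwich ELISA per kit protocol. Values are in ng/mL. Groups are compared with control by one-way ANOVA and Dunnett post-hoc test (p < 0.05).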

MOP [2] = target: T2, MOP (Mus musculus, UniProt P42866); test: Radioligand competitive binding assay, MOP; conditions: MOP over KOP
KOP [3] = target: T1, KOP; test: [35S]-GTPγS stimulated binding functional assay, KOP; assay type: biochemical; conditions: for agonism in the [35S]-GTPγS functional assay: KOP and MOP functional assay
In short: (§1)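 Membranes come from CHO cells expressing cloned mouse opioid receptors. Membrane protein (10 µg) is incubated with test compound (5µM), […] and 0.1nM [35S]-GTPγS in 50mM Tris, 3mM MgCl2, 0.2mM EDTA, pH 7.7, for 2 h at room temperature. Non-specific binding is defined with 20µM unlabelled GTPγS. Full-agonist references at 5µM are DAMGO (MOP) and salvinorin A (KOP).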

MOP [4] = target: T2, MOP; test: [35S]-GTPγS stimulated binding functional assay, MOP; assay type: biochemical
In short: as §1

[5] = clinical trials; cited from earlier work
KOP [6] = conditions: [35S]GTP-γ-S assay; cited from earlier work
[7] = cited from earlier work

SMILES: CC(C)[C@H](CN1CCc2ccccc2C1)NC(=O)Cc1c[nH]c2ccccc12 [(R)-10c, (R)-N-(1-(3,4-dihydroisoquinolin-2(1H)-yl)-3-methylbutan-2-yl)-2-(1H-indol-3-yl)acetamide]
- acute antinociceptive agonist effect, tail flick assay (male Wistar mice): failed to show any significant agonist effect

SMILES: CC(C)Cc1ccc([C@@H](C)C(=O)NC(CN2CCc3ccccc3C2)C(C)C)cc1 (stereo partly drawn) [(R)-10d]
- KOP selectivity (KOP [1]): most selective
- percentage of maximum possible effect (% MPE), tail flick assay (male Wistar mice): comparable to that of the KOP agonist Nalbuphine
- blood prolactin levels (prolactin): double

SMILES: Cc1c(CC(=O)N[C@@H](CN2CCc3ccccc3C2)C(C)C)cccc1[N+](=O)[O-] [(R)-10m, (R)-N-(1-(3,4-dihydroisoquinolin-2(1H)-yl)-3-methylbutan-2-yl)-2-(2-methyl-3-nitrophenyl)acetamide]
- MOP selectivity (MOP [2]): 23 fold
- EC50 (KOP [3]): 666 nM
- EC50 (MOP [4]): 94.5 nM
- IC50 (MOP [4]): 94.5 nM
- latency in the tail-flick animal model (male Wistar mice; compared with positive control Nalbuphine): comparable latency to the positive control, Nalbuphine
- percentage of maximum possible effect (% MPE), tail flick assay (male Wistar mice): comparable to that of the KOP agonist Nalbuphine
- blood prolactin levels (prolactin): double

SMILES: CC(C)[C@@H](CN1CCc2ccccc2C1)NC(=O)c1cccc(-c2cccc(O)c2)c1 [(S)-10h, (S)-N-(1-(3,4-dihydroisoquinolin-2(1H)-yl)-3-methylbutan-2-yl)-3′-hydroxy-[1,1′-biphenyl]-3-carboxamide]
- functional character at KOP/MOP (KOP [3]; KOP and MOP): non-selective KOP/MOP antagonist
- agonism in the [35S]-GTPγS functional assay (KOP [3]): failed to produce any agonism
- acute antinociceptive agonist effect, tail flick assay (male Wistar mice): failed to show any significant agonist effect

SMILES: CC(C)[C@@H](CN1CCc2ccccc2C1)NC(=O)c1cccc(-c2cccc(C#N)c2)c1 [(S)-10i, (S)-3′-cyano-N-(1-(3,4-dihydroisoquinolin-2(1H)-yl)-3-methylbutan-2-yl)-[1,1′-biphenyl]-3-carboxamide]
- agonism in the [35S]-GTPγS functional assay (KOP [3]): failed to produce any agonism
- acute antinociceptive agonist effect, tail flick assay (male Wistar mice): failed to show any significant agonist effect

SMILES: CC(C)[C@@H](CN1CCc2ccccc2C1)NC(=O)c1cccc(-c2cccnc2)c1 [(S)-10j, (S)-N-(1-(3,4-dihydroisoquinolin-2(1H)-yl)-3-methylbutan-2-yl)-3-(pyridin-3-yl)benzamide]
- percentage of maximum possible effect (% MPE), tail flick assay (male Wistar mice): comparable to that of the KOP agonist Nalbuphine
- blood prolactin levels (prolactin): double

SMILES: Cc1cc(C)cc([C@@H]2CCCN2Cc2ccc(Oc3ccc(C(N)=O)cc3F)cc2)c1 [Aticaprant]
- adverse effects (NSVT) [5]: devoid of the NSVT effect

SMILES: CC(C)[C@@H](CN1CC[C@@](C)(c2cccc(O)c2)[C@@H](C)C1)NC(=O)[C@H]1Cc2ccc(O)cc2CN1 [JDTic]
- Ki (KOP [6]): 0.006 nM
- µ/ĸ ratio (KOP [6]): 570
- δ/ĸ ratio (KOP [6]): > 16600
- adverse effects (NSVT) [5]: non-sustained ventricular tachycardia (NSVT)
- blood–brain barrier penetration [7]: low blood–brain barrier penetration
